Assay results reported in ChEMBL document CHEMBL2157988, “Isolation, characterization and cytotoxic activity of benzophenone glucopyranosides from Mahkota Dewa (Phaleria macrocarpa (Scheff.) Boerl)” (Bioorg Med Chem Lett, 2012).
Calls of active or inactive are those of the source. The rule behind the calls is not given here.

Experiments:
Format in all cases: functional, cell-based
[1] = Cytotoxicity against human EC9706 cells after 72 hrs by SRB assay; settings: EC9706, 72 h
Outline: (§1)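 Cells in DMEM with 10% FBS and 1% penicillin/streptomycin; log-phase cells trypsinized and seeded at 5000 cells/well. DMSO stocks diluted 1000-fold in medium (<0.1% DMSO); final 100 down to 1.5625 μM in twofold steps, 72 h. Fixed with 50% TCA, stained 0.4% SRB, solubilized in 10 mM Tris base pH 10.5, OD 515 nm; IC50 calculated.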

PC-3 = assay: Cytotoxicity against human PC3 cells after 72 hrs by SRB assay; settings: PC-3, 72 h; outline: as §1
[2] = Cytotoxicity against human EC109 cells after 72 hrs by SRB assay; settings: ECa-109, 72 h; outline: as §1
MGC-803 [3] = assay: Cytotoxicity against human MGC803 cells after 72 hrs by SRB assay; settings: MGC-803, 72 h; outline: as §1
MGC-803 [4] = assay: Cytotoxicity against human L-NAC-pretreated MGC803 cells incubated 2 hr post-L-NAC addition measured after 72 hrs by SRB assay
Outline: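 MGC-803 cells in DMEM/10% FBS, seeded 5000 cells/well, preincubated with or without 5 mM L-NAC (ROS scavenger) for 2 h before compound addition. Compound final 100 to 1.5625 μM (twofold series, <0.1% DMSO), 72 h. SRB readout after TCA fixation, OD 515 nm; IC50 (50% cell death) calculated.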

Structure (SMILES)	IC50 [1] [µM]	IC50 (PC-3) [µM]	IC50 [2] [µM]	IC50 (MGC-803 [3]) [µM]	Activity (MGC-803 [4])
C=CCOc1ccc(C(=O)c2c(OCC=C)cc(OC)cc2O[C@@H]2O[C@H](CO)[C@@H](O)[C@H](O)[C@H]2O)cc1	> 100	> 100	> 100	> 100	
COc1cc(O)c(C(=O)c2ccc(O)cc2)c(O[C@@H]2O[C@H](CO)[C@@H](O)[C@H](O)[C@H]2O)c1 [MAHKOSIDE A]	> 100	> 100	> 100	> 100	
COc1cc(O)c(C(=O)c2ccc(OCc3ccccc3)cc2)c(OCc2ccccc2)c1	> 100	> 100	> 100	> 100	
COc1cc(OCC2CO2)c(C(=O)c2ccc(OCC3CO3)cc2)c(O[C@@H]2O[C@H](CO)[C@@H](O)[C@H](O)[C@H]2O)c1 (stereo partly drawn)	> 100	> 100	> 100	> 100	
COc1cc(OCCCBr)c(C(=O)c2ccc(OCCCBr)cc2)c(O[C@@H]2O[C@H](CO)[C@@H](O)[C@H](O)[C@H]2O)c1	31.3	40	23.1	53.8	
COc1cc(OC)c(C(=O)c2ccc(O)cc2)c(O[C@@H]2O[C@H](CO)[C@@H](O)[C@H](O)[C@H]2O)c1	> 100	> 100	> 100	> 100	
COc1cc(OC(=O)c2ccccc2)c(C(=O)c2ccc(OC(=O)c3ccccc3)cc2)c(O[C@@H]2O[C@H](COC(=O)c3ccccc3)[C@@H](OC(=O)c3ccccc3)[C@H](OC(=O)c3ccccc3)[C@H]2OC(=O)c2ccccc2)c1	> 100	> 100	> 100	> 100	
COc1cccc(COc2ccc(C(=O)c3c(OCc4cccc(OC)c4)cc(OC)cc3O[C@@H]3O[C@H](CO)[C@@H](O)[C@H](O)[C@H]3O)cc2)c1	20.9	6.92	12.3	18.4	
CCOc1ccc(C(=O)c2c(OCC)cc(OC)cc2O[C@@H]2O[C@H](CO)[C@@H](O)[C@H](O)[C@H]2O)cc1	> 100	> 100	> 100	> 100	
COc1cc(OCCCBr)c(C(=O)c2ccc(OCc3ccccc3)cc2)c(OCc2ccccc2)c1	> 100	> 100	> 100	> 100	
CCCC(=O)OC[C@H]1O[C@@H](Oc2cc(OC)cc(OC(=O)CCC)c2C(=O)c2ccc(OC(=O)CCC)cc2)[C@H](OC(=O)CCC)[C@@H](OC(=O)CCC)[C@@H]1OC(=O)CCC	> 100	> 100	> 100	> 100	
COc1ccc(COc2ccc(C(=O)c3c(OCc4ccc(OC)cc4)cc(OC)cc3O[C@@H]3O[C@H](CO)[C@@H](O)[C@H](O)[C@H]3O)cc2)cc1	20.5	11.7	17.1	28.2	
COc1cc(OCc2ccccc2)c(C(=O)c2ccc(OCc3ccccc3)cc2)c(O[C@@H]2O[C@H](CO)[C@@H](O)[C@H](O)[C@H]2O)c1	41.1	28.9	22.7	44.3	
COc1cc(OC(C)=O)c(C(=O)c2ccc(OC(C)=O)cc2)c(O[C@@H]2O[C@H](COC(C)=O)[C@@H](OC(C)=O)[C@H](OC(C)=O)[C@H]2OC(C)=O)c1	86.1	34.1	50.7	47.3	
COc1cc(O)c(C(=O)c2ccc(O)cc2)c(O[C@@H]2O[C@H](COC(C)=O)[C@@H](O)[C@H](O)[C@H]2O)c1 [MAHKOSIDE B]	> 100	> 100	> 100	> 100	
COc1cc(OC(=O)c2ccc(Cl)cc2)c(C(=O)c2ccc(OC(=O)c3ccc(Cl)cc3)cc2)c(O[C@@H]2O[C@H](COC(=O)c3ccc(Cl)cc3)[C@@H](OC(=O)c3ccc(Cl)cc3)[C@H](OC(=O)c3ccc(Cl)cc3)[C@H]2OC(=O)c2ccc(Cl)cc2)c1	> 100	> 100	> 100	> 100	
COc1cc(OCCCN2CCCCC2)c(C(=O)c2ccc(OCc3ccccc3)cc2)c(OCc2ccccc2)c1	4.97	3.47	5.14	3.12	Active
CCCCOc1ccc(C(=O)c2c(OCCCC)cc(OC)cc2O[C@@H]2O[C@H](CO)[C@@H](O)[C@H](O)[C@H]2O)cc1	41.8	32	29	49.2	
